Source: ChEMBL document CHEMBL3352729, “Hydroxybenzothiophene Ketones Are Efficient Pre-mRNA Splicing Modulators Due to Dual Inhibition of Dyrk1A and Clk1/4” (ACS Med Chem Lett, 2014)
Active and inactive are the calls of the source. The calls are words filed in the database; no cut-off is given here.

Legend:
[1] = molecular target: T1, Dual specificity tyrosine-phosphorylation-regulated kinase 1A (Homo sapiens, UniProt Q13627); assay: Inhibition of recombinant Dyrk1A (unknown origin) using KKISGRLSPIMTEQ-NH2 peptide substrate
How it was run: (§1)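 Kinase activity was measured in a cell-free assay with recombinant enzyme and peptide substrate at 100 μM ATP. Values are reported as IC50.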

[2] = molecular target: T2, Dual specificity tyrosine-phosphorylation-regulated kinase 1B (Homo sapiens, UniProt Q9Y463); assay: Inhibition of recombinant Dyrk1B (unknown origin) using KKISGRLSPIMTEQ-NH2 peptide substrate
Target sequence in this assay (Q9Y463 whole entry): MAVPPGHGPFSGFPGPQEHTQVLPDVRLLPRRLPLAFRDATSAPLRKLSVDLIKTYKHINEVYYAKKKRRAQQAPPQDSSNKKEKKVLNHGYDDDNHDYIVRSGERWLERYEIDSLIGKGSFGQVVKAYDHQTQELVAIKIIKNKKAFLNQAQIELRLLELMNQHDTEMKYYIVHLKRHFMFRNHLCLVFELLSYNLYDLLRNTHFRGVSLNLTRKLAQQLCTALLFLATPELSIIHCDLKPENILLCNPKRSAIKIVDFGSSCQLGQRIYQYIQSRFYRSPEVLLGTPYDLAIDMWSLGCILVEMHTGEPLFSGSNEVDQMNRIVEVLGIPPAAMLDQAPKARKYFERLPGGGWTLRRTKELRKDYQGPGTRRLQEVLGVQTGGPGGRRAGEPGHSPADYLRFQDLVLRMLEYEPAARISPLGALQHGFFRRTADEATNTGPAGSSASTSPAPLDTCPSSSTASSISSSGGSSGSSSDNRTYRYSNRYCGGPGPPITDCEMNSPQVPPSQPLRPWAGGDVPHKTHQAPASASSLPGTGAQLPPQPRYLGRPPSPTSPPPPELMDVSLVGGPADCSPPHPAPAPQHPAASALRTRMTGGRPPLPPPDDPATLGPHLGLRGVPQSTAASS

[3] = molecular target: T3, Dual specificity tyrosine-phosphorylation-regulated kinase 2 (Homo sapiens) (UniProt Q92630); assay: Inhibition of recombinant Dyrk2 (unknown origin) using KKISGRLSPIMTEQ-NH2 peptide substrate at 5 uM
T3 sequence (whole entry): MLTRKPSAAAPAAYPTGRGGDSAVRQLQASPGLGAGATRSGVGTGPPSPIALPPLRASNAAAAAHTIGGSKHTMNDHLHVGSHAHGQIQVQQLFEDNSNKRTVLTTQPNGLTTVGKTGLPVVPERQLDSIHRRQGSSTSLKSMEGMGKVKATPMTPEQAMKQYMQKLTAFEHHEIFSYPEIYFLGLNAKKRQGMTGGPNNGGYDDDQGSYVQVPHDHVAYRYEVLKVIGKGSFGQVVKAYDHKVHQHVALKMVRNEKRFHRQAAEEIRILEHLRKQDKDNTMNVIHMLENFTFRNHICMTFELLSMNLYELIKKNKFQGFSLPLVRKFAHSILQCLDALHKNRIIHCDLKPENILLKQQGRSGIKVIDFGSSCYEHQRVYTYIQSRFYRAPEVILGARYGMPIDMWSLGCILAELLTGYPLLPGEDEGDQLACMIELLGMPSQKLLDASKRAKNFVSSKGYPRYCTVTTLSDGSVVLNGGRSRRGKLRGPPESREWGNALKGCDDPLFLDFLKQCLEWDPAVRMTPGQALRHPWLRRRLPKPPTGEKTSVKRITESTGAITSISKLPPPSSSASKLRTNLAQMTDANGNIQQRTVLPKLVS

[4] = molecular target: T4, Dual specificity protein kinase CLK1 (Homo sapiens, UniProt P49759); assay: Inhibition of recombinant Clk1 (unknown origin) using GRSRSRSRSR peptide substrate; how it was run: as §1
Target sequence in this assay (P49759 whole entry): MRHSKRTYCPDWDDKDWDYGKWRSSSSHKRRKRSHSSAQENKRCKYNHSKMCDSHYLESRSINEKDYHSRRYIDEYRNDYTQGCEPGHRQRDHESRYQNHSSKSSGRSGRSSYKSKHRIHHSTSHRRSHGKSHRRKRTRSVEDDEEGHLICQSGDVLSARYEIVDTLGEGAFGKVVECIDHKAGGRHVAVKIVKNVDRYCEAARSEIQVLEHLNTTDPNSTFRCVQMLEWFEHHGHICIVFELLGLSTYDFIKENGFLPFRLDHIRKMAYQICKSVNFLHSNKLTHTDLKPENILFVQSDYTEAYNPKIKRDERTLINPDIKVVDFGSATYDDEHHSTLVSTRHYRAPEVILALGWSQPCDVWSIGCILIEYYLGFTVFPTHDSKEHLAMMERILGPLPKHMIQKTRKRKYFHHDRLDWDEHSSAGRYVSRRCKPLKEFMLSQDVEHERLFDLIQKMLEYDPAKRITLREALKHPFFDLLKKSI

[5] = molecular target: Casein kinase II subunit alpha (Homo sapiens) (UniProt P68400); assay: Inhibition of CK2alpha (unknown origin) at 5 uM
Chain of Casein kinase II subunit alpha (Homo sapiens) (P68400 whole entry, looked up): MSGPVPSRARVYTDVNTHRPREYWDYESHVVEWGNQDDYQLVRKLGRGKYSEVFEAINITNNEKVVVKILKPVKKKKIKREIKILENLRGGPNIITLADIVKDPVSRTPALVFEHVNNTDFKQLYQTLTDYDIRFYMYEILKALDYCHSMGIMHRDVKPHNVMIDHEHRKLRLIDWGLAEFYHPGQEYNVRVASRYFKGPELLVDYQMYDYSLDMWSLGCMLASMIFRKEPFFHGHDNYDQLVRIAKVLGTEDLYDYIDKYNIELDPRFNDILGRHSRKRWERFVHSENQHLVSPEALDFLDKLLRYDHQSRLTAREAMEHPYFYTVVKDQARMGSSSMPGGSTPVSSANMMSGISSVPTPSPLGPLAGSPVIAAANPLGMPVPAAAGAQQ

[6] = tested on: STO; assay: Modulation of pre-mRNA splicing in human STO cells assessed as increase in mature Clk1 mRNA production at 10 to 20 uM by RT-PCR analysis
[7] = molecular target: T1, Dual specificity tyrosine-phosphorylation-regulated kinase 1A; assay: Inhibition of recombinant Dyrk1A (unknown origin) using KKISGRLSPIMTEQ-NH2 peptide substrate at 5 uM
[8] = molecular target: T2, Dual specificity tyrosine-phosphorylation-regulated kinase 1B; assay: Inhibition of recombinant Dyrk1B (unknown origin) using KKISGRLSPIMTEQ-NH2 peptide substrate at 5 uM
Target sequence in this assay (Q9Y463 whole entry, looked up): as the sequence (Q9Y463 whole entry) above

[9] = molecular target: T4, Dual specificity protein kinase CLK1; assay: Inhibition of recombinant Clk1 (unknown origin) using GRSRSRSRSR peptide substrate at 5 uM
Target sequence in this assay (P49759 whole entry, looked up): as the sequence (P49759 whole entry) above

[10] = molecular target: T5, 17-beta-hydroxysteroid dehydrogenase type 1 (Homo sapiens) (UniProt P14061); assay: Inhibition of 17-betaHSD1 (unknown origin) at 5 uM
T5 sequence (whole entry): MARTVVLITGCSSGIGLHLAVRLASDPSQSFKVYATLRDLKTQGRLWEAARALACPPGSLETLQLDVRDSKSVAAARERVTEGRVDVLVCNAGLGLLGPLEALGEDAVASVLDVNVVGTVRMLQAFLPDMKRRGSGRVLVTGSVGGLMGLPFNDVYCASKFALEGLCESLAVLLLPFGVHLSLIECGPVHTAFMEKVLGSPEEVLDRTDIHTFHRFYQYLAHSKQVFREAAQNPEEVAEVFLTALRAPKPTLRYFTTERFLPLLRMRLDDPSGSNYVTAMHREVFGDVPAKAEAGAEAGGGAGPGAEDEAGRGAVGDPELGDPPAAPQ

[11] = Modulation of Clk/sty pre-mRNA splicing in human STO cells assessed as concentration required to increase in mature Clk1 mRNA level by RT-PCR analysis
[12] = Modulation of Clk/sty pre-mRNA splicing in human STO cells assessed as concentration required to 5 fold increase in mature Clk1 mRNA level by RT-PCR analysis
[13] = Modulation of Clk/sty pre-mRNA splicing in human STO cells assessed as concentration required to increase in mature Clk1 mRNA level by RT-PCR analysis relative to control
[14] = Modulation of Clk/sty pre-mRNA splicing in human STO cells assessed as concentration required to increase in mature Clk2 mRNA level by RT-PCR analysis; assay type: functional, cell-based; settings: in the assay text read “Clk1” for “Clk2”
How it was run: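 STO cells were treated for 4 h with compound added to the culture medium, with 0.05% DMSO as control. Total RNA was purified, and the Clk1/Sty splicing pattern was analysed by RT-PCR. Read-outs were the concentration for a 5-fold increase, the concentration for half-maximal generation of mature Clk1 mRNA, and the maximum fold increase over DMSO. Data are means of three independent experiments run in triplicate.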

[15] = molecular target: T6, 17-beta-hydroxysteroid dehydrogenase type 1 (Homo sapiens, UniProt P14061); assay: Inhibition of 17-betaHSD1 (unknown origin)
T6 sequence (P14061 whole entry): T5 sequence (whole entry)

Compound | IC50 [1] | IC50 [2] | inhibition [3] | IC50 [4] | inhibition [5] | inhibition [7] | inhibition [8] | inhibition [9] | EC50 [11] | EC50 [14] | IC50 [15] | Activity [6] | inhibition [10] | Activity [12] | fold change (FC) [13]
O=C(c1cccc(O)c1)c1ccc2cc(O)ccc2c1 | 2.9 µM | 2.3 µM | – | 1.9 µM | – | – | – | – | – | – | – | – | – | – | –
COc1cccc(C(=O)c2cc3cc(OC)ccc3s2)c1 | – | – | -7% | – | – | 10% | 40% | 47% | – | – | – | – | – | – | –
O=C(c1ccc(F)c(O)c1)c1cc2cc(O)ccc2s1 | 1.2 µM | 0.4 µM | 27% | 0.3 µM | 15% | – | – | – | – | – | – | – | – | – | –
O=C(c1cc2cc(O)ccc2s1)c1cc(O)ccc1F | 2 µM | 0.4 µM | 30% | 0.05 µM | 20% | – | – | – | – | – | – | – | – | – | –
O=C(c1cccc(O)c1)c1cc2cc(O)ccc2o1 | 3.1 µM | 6.1 µM | 34% | 1.9 µM | 21% | – | – | – | – | – | – | – | – | – | –
Cn1c(C(=O)c2cccc(O)c2)cc2cc(O)ccc21 | 3.4 µM | 2.7 µM | 25% | 2.1 µM | 31% | – | – | – | – | – | – | – | – | – | –
O=C(c1ccccc1)c1cc2cc(O)ccc2s1 | 2 µM | 1 µM | 37% | 0.2 µM | 13% | – | – | – | – | – | – | – | – | – | –
O=C(c1cccc(O)c1)c1cc2cc(O)ccc2[nH]1 | 15 µM | – | 24% | 2 µM | 22% | – | 41% | – | – | – | – | – | – | – | –
COc1ccc2sc(C(=O)N(C)OC)cc2c1 | 0.9 µM | 1.6 µM | 41% | 0.1 µM | – | – | – | – | 2.1 µM | – | – | – | inactive | 2.4 µM | 8.1
CCN1/C(=C/C(C)=O)Sc2ccc(OC)cc21 | – | – | – | – | – | – | – | – | – | 6.6 µM | – | – | – | 3.1 µM | 17
CC(=O)c1cc2cc(O)ccc2s1 | 0.2 µM | 0.1 µM | 46% | 0.06 µM | 9% | – | – | – | – | 8.9 µM | – | Active | inactive | 1.1 µM | 21.4
O=C(c1ccc(O)cc1)c1cc2cc(O)ccc2o1 | 9.7 µM | 1.3 µM | 38% | 1 µM | 17% | – | – | – | – | – | – | – | – | – | –

Continued, in another order:

IC50 [1] | IC50 [2] | inhibition [3] | IC50 [4] | inhibition [5] | inhibition [7] | inhibition [8] | inhibition [9] | EC50 [11] | EC50 [14] | IC50 [15] | Compound | Activity [6] | inhibition [10] | Activity [12] | fold change (FC) [13]
6 µM | 2.3 µM | 6% | 0.4 µM | 10% | – | – | – | – | – | – | N#Cc1cccc(C(=O)c2cc3cc(O)ccc3s2)c1 | – | – | – | –
0.4 µM | 0.2 µM | 49% | 0.1 µM | 12% | – | – | – | – | – | – | O=C(c1cccc(O)c1)c1cc2cc(O)ccc2s1 | Active | – | – | –
11 µM | 7 µM | 8% | – | – | – | – | 25% | – | – | – | Cc1cc(C(=O)c2cc3cc(O)ccc3s2)ccc1O | – | – | – | –
3.4 µM | 0.8 µM | 25% | 0.3 µM | 33% | – | – | – | – | – | – | O=C(c1ccc(O)cc1)c1cc2cc(O)ccc2s1 | – | – | – | –
0.2 µM | 0.2 µM | 50% | 0.05 µM | 10% | – | – | – | – | 1.8 µM | 0.195 µM | Cc1ccc(C(=O)c2cc3cc(O)ccc3s2)cc1O | Active | – | 1.9 µM | 9.5
42 µM | – | 15% | – | 24% | – | 6% | – | – | – | – | O=C(c1cccc(O)c1)c1cc2ccccc2s1 | – | – | – | –
